Compound activity: PubChem BioAssay, several laboratories
Shown are actives, neighbours in structure and some others; about 3.3% of the full set was active somewhere.
Arrestin-AP2 inh – blocks beta-arrestin peptide binding to AP2 adaptin; FITC-arrestin peptide / GST-AP2 beads, flow cytometry; AP2 beta2 appendage carries R879A mutation; inhibition, % at 10 µM; hit rate 0.31% among 340,000;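 active = inhibition above a set limit, near 3 SD of compounds lacking own fluorescence, cut at about 54% in these data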;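 also: plate controls were DMSO wells for no effect and 5 µM unlabelled arrestin peptide for full effect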
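System: GST-AP2 R879A glutathione beads. Medium: PBS with 0.05% Tween 20 and 0.1% BSA. Also added: FITC-arrestin peptide, 50 nM. Incubation: 12 min plus 1 h, RT. Measured by: high-throughput flow cytometry of beads, ex 488, em 535 nm. Evaluation: percent drop in bead-associated FITC signal.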
sPLA2-III inh – Inhibits HGIII-sPLA2 liposome hydrolysis, primary screen. QFRET BODIPY PC-A2 liposome hydrolysis, fluorescence. inhibition, % at 12.2 µM. hit rate 0.56% among 370,000. AID 743126;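 active = inhibition above mean plus 3 SD of compounds lying within the high and low control bounds, cut at about 19% in these data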;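 also: 0% = median of test compound wells and 100% = no enzyme DMSO wells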
Target sequence (Q9NZ20 whole entry, looked up): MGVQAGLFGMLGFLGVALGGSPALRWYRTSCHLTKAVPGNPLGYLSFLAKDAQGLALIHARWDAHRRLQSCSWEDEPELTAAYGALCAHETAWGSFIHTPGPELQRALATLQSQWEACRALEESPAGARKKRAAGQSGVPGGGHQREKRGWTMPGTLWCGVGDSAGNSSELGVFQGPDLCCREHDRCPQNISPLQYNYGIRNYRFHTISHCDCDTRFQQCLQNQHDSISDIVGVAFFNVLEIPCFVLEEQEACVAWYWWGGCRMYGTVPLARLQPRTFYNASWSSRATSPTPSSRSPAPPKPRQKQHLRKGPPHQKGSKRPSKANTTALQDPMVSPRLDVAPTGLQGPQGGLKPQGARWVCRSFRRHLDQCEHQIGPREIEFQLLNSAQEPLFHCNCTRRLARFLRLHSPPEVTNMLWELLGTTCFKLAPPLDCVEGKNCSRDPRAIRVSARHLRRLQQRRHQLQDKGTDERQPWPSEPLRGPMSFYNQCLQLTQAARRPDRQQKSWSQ
Lipid droplet – modulators of hepatic lipid droplet formation; AML12 mouse hepatocytes, oleate lipid droplets, BODIPY imaging; inhibition, % at 6.5 µM; hit rate 0.4% among 240,000; AID 1656;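 active = lipid droplet intensity inhibited by at least 50%, with more than 500 cells counted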
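Assay system: AML12 mouse liver cells | Compound: 6.5 µM single-point dosing | Schedule: Overnight exposure | Technique: Fluorescence imaging, 20x objective, two fields per well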
NRP1-CendR mod – modulators of CendR peptide binding to human neuropilin-1 | FAM-RPARPAR peptide binding to NRP-1, fluorescence polarization | hit rate 0.85% among 360,000 | O14786 | inhibition, % at 25 µM;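 active = inhibition or corrected inhibition above about 18%, plus a signal ratio from 0.5 to 1.5, limit read from the data, passing the limit was not always enough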
HTR2A ag – agonists of mouse serotonin 5-HT2A receptor (HTR2A). AID 624169. P35363. CHO-K1 mHTR2A beta-arrestin complementation, luminescence; percent of 30 µM serotonin response. hit rate 0.66% among 360,000. activation, % at 7.6 µM;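 active = activation above a run cutoff, the mean activation of all tested compounds plus 3 SD, cut at about 14% in these data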;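 also: 0% = plate median of compound wells and 100% = 30 µM serotonin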
PfM18AAP inh-1 – PfM18AAP enzyme inhibition. inhibition, % at 7.35 µM. recombinant PfM18AAP, H-Glu-NHMec fluorogenic cleavage. hit rate 1.2% among 290,000;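 active = inhibition above the campaign mean inhibition over all tested compounds plus 3 SD, cut at about 28% in these data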;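 also: 0% = plate median of test compound wells and 100% = 2 mM ZnCl2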
PfM18AAP inh-2 – PfM18AAP inhibition, confirmation; hit rate 28% among 2,400; shares compounds with PfM18AAP inh-1; recombinant PfM18AAP, H-Glu-NHMec fluorogenic cleavage; inhibition, % at 7.35 µM;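 active = mean inhibition over replicate wells above the hit cutoff set for the earlier primary screen, cut at about 29% in these data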;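 also: 0% = median of test compound wells and 100% = 2 mM ZnCl2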
CTSL1 counter – Cathepsin L (human) inhibition, confirmation; shares compounds with PfM18AAP inh-1; purified cathepsin L1, Z-Leu-Arg-MCA fluorescence; inhibition, % at 5.96 µM; 2,400 tested, under 10 active; AID 2178;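 active = average inhibition across replicates above the hit cutoff set in the earlier primary screen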;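 also: 0% = median of test compound wells and 100% = Z-Phe-Ala-diazomethylketone 1 µM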
An asterisk follows results filed as active; · = not tested or not shown.

SMILES	Arrestin-AP2 inh	sPLA2-III inh	Lipid droplet	NRP1-CendR mod	HTR2A ag	PfM18AAP inh-1	PfM18AAP inh-2	CTSL1 counter
NC(=S)N/N=C/c1coc2ccc(O)cc2c1=O	13	10	-2	-2	-1	69*	42*	6
N#CC1=C(N)SC(N)=C(C#N)C1c1c(Cl)cccc1Cl	8	-2	·	-53	6	46*	-13	2
CS(=O)(=O)c1ccc(-c2csc(C(O)(c3ccccc3)C(F)(F)F)n2)cc1 (stereo not given)	·	-18	·	-3	-6	·	·	·
COc1cccc(/C=C/C(=O)c2c(O)cc(C)oc2=O)c1O	3	-16	·	-14	5	3	·	·
O=C(CSc1nnc(-c2ccccc2Br)o1)Nc1nncs1	-15	-1	-16	-9	3	44*	-2	-4
Cc1nn(-c2ccccc2)c2sc(C(=O)NCCc3ccccc3)cc12	·	-17	·	·	·	·	·	·
O=C(Nc1ccc(F)c(Cl)c1)Nn1cnnc1	-1	7	-2	8	8	76*	60*	-1
CCCCNC(=O)C1(C)CCN1C(=O)Cc1ccc(OC)cc1 (stereo not given)	·	6	·	-5	-6	·	·	·
COC(=O)c1ccccc1NC(=O)C/C(C)=N/NC(=O)CC#N	9	-14	8	1	5	38*	-47	6
O=C1N(c2ccc(Cl)c(Cl)c2)CN(Cc2ccccc2)CN1n1cnnc1	19	-5	5	-6	-1	70*	55*	1
N#CCC(=O)N/N=C/c1ccc(OCC(=O)Nc2ccc(F)cc2)cc1	3	-31	4	-6	5	42*	-45	4
Cc1ccc(C)c(NC(=O)NNC(=O)c2cc3occc3[nH]2)c1	26	6	9	-1	8	49*	29*	-3
CCc1ccccc1NC(=O)NNC(=O)c1ccc2ccccc2c1O	-6	12	-2	3	8	39*	3	-1
CCOC(=O)Nc1ccc(S(=O)(=O)Nn2cnnc2)cc1	-1	2	·	-18	4	41*	47*	-1
O=C(OCn1cncn1)c1ccc(Cl)cc1Cl	-9	2	3	4	-1	53*	29*	6
Cc1ccc(-c2nn[nH]n2)o1	0	5	·	-5	-5	76*	54*	0
O=C(Nc1ccccc1N1CCCCC1)c1ccc(-c2cccc(Cl)c2)o1	-1	3	-22	9	1	-3	·	·
COc1ccc(CCNC(=O)c2nn(C)cc2Cl)cc1	13	1	-27	15	-3	-2	·	·
CCOC(=O)c1sc(NNC(=O)c2ccc(C)cc2)nc1C	-6	6	1	5	-3	37*	8	-1
CCCNC(=O)C1(C)CCCN(C(=O)c2cc3ccccc3s2)C1 (stereo not given)	·	4	·	3	-4	·	·	·
O=C(O)C1CCCN1C(=O)c1cccc(Cl)c1 (stereo not given)	·	-4	·	·	·	·	·	·
Cc1cccc(-n2c(=O)c3ccccc3n3c(=S)[nH]nc23)c1C	11	8	2	-9	3	40*	1	-7
O=C(NNc1cccc(Cl)n1)Nc1cccc(C(F)(F)F)c1	5	1	15	4	-6	54*	37*	1
Nc1nc(-c2cc(O)ccc2[N+](=O)[O-])cc(-c2ccccc2)c1[N+](=O)[O-]	20	8	17	-31	1	46*	-37	-2
COCCCNC(=O)C[C@H]1C[C@@]2(C(=O)OC)C(=C[C@H](COCc3ccccc3)O[C@@H]2C)N(Cc2ccc3c(c2)OCO3)C1=O	·	3	·	·	·	·	·	·
SMILES	Arrestin-AP2 inh	sPLA2-III inh	Lipid droplet	NRP1-CendR mod	HTR2A ag	PfM18AAP inh-1	PfM18AAP inh-2	CTSL1 counter
NC(=O)CC1Nc2cccc3cccc(c23)NC1=O (stereo not given)	40	-6	-14	-2	2	52*	-52	1
CN(CC(=O)Nc1n[nH]c(=S)s1)S(=O)(=O)c1cccc2cccnc12	43	5	22	-4	4	51*	21	0
O=C(O)Cn1c2ccccc2c2n[nH]c(=S)nc21	-4	-3	-21	-8	9	47*	31*	3
C[C@@H]1CCN(C2CC2)S(=O)(=O)c2ccc(N3CCC[C@H]3C)cc2O1	·	2	·	·	·	·	·	·
O=c1c2ccccc2c(/C=N/c2ncn[nH]2)c(O)n1Cc1ccccc1	-5	-11	·	7	-2	54*	-21	2
O=C(NNC(=S)NC(=O)c1cccnc1)c1ccc(Cl)cc1	13	12	·	2	-2	39*	-17	3
CCc1nc2c(OCc3cc(Cl)cc(Cl)c3)cccn2c1N(C)C(=O)c1ccc(OC)cc1	·	-6	·	-2	-5	·	·	·
NC(=S)NNc1ccnc2cc(Cl)ccc12	2	5	-8	-33	-4	55*	28*	4
CCOC(=O)[C@]12CCCCC/C=C\1N(Cc1ccc(OC)cc1)C(=O)[C@H]2CC(=O)NCC12CC3CC(CC(C3)C1)C2	·	-12	·	·	·	·	·	·
C=CCn1c2ccccc2c2n[nH]c(=S)nc21	39	14	3	-7	-1	40*	-13	-2
CCn1c2ccccc2c2n[nH]c(=S)nc21	-3	3	-1	-4	0	7	·	·
CC(NCc1ccco1)C(=O)N1CCN(c2ccc(F)cc2)CC1 (stereo not given)	·	6	·	·	·	·	·	·
COc1ccc(NC(=O)CCCNS(=O)(=O)c2ccc3[nH]c(=O)oc3c2)cc1OC	·	6	·	·	·	·	·	·
OCCn1c(-c2ccc3c(c2)OCO3)csc1=Nc1ccccc1	5	3	-20	-2	-6	37*	-52	3
CCC1(C2=CCCCC2)C(=O)NC(=S)N=C1N (stereo not given)	-1	-3	·	3	-2	·	·	·
CC(=O)Nc1ccc(CNc2nc3cc(-c4ccsc4)sc3c(=O)n2C)cc1	·	-1	·	12	4	·	·	·
COCCOC(=O)c1c(C)n(C)c2ccc(OC(=O)c3c(OC)cccc3OC)cc12	-11	-22	37	-5	2	36*	-13	-7
COC(=O)[C@]12CCCCC=C1N(CCc1ccc(OC)c(OC)c1)C(=O)[C@H](CC(=O)NCCCCc1ccccc1)C2	·	-13	·	1	-3	·	·	·
